Measured values as given in ChEMBL document CHEMBL1123269, “Synthesis and antitumor activity of certain 3-beta-D-ribofuranosyl-1,2,4-triazolo[3,4-f]-1,2,4-triazines related to formycin prepared via ring closure of a 1,2,4-triazine precursor” (1986).

Legend:
Format in all cases: functional
[1] = Concentration that produced 50% inhibition of WIL2 leukemia tumor cell growth was determined; conditions: Homo sapiens, read-out: ID50 (the source's name)
Procedure, shortened: (§1)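 WIL2 human B-lymphoblastic leukemia cells were kept mycoplasma-free in suspension culture in RPMI-1640 with 10% fetal bovine serum and 20 mM Hepes. Triplicate wells held 5 × 10⁴ cells/mL and compound at 0.1–100 μM final (0.5-log dilutions), for 72 h at 37 °C in 5% CO₂. Coulter cell counts gave growth as % of untreated or Me₂SO-matched controls. ID₅₀ came from the concentration plot.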

[2] = test system: CCRF-CEM; test: Concentration that produced 50% inhibition of CCRF-CEM leukemia tumor cell growth was determined; conditions: Homo sapiens, read-out: ID50 (the source's name)
Procedure, shortened: (§2)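 Assay in CCRF-CEM human T-lymphoblastic leukemia cells (mycoplasma-free; suspension in RPMI-1640, 10% fetal bovine serum, 20 mM Hepes). Seeded at 5 × 10⁴ cells/mL with compound at 0.1–100 μM final in 0.5-log steps, triplicate, for 92 h at 37 °C in humidified 5% CO₂. Electronic cell count gave growth as % of control (Me₂SO-matched where relevant). ID₅₀ was taken from the plot.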

[3] = test system: L1210; test: Concentration that produced 50% inhibition of L1210 leukemia tumor cell growth was determined; conditions: Mus musculus, read-out: ID50 (the source's name)
Procedure, shortened: (§3)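 L1210 murine lymphocytic leukemia cells, mycoplasma-free, grown in suspension in RPMI-1640 with 10% fetal bovine serum and 20 mM Hepes. Inoculum 5 × 10⁴ cells/mL with compound at 0.1–100 μM final (0.5-log steps), in triplicate. Incubated 48 h at 37 °C, humidified 5% CO₂. Growth was measured by Coulter count as % of untreated control, or of a matched Me₂SO control. ID₅₀ was read from the %-control vs concentration plot.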

[4] = test system: CCRF-CEM; test: Concentration that produced 50% inhibition of CCRF-CEM leukemia tumor cell growth was determined at 100 uM; conditions: Homo sapiens; procedure, shortened: as §2
[5] = test system: L1210; test: Concentration that produced 50% inhibition of L1210 leukemia tumor cell growth was determined at 100 uM; conditions: Mus musculus; procedure, shortened: as §3
[6] = Concentration that produced 50% inhibition of WIL2 leukemia tumor cell growth was determined at 100 uM; conditions: Homo sapiens; procedure, shortened: as §1

Structure (SMILES)	IC50 [2]	IC50 [3]	IC50 [1]	inhibition at 100 µM [4]	inhibition at 100 µM [5]	inhibition at 100 µM [6]
Nc1nn2c([C@@H]3O[C@H](CO)[C@@H](O)[C@H]3O)nnc2c(=S)[nH]1	67 µM	–	–	–	–	–
O=c1[nH]cnn2c([C@@H]3O[C@H](CO)[C@@H](O)[C@H]3O)nnc12	–	7 µM	15 µM	–	–	–
Nc1nn2c([C@@H]3O[C@H](CO)[C@@H](O)[C@H]3O)nnc2c(=O)[nH]1	–	–	–	30%	47%	35%

More lines, main results first:

IC50 [2]	IC50 [3]	Structure (SMILES)	IC50 [1]	inhibition at 100 µM [4]	inhibition at 100 µM [5]	inhibition at 100 µM [6]
8.4 µM	31.6 µM	O=C1N=CN=C2C([C@@H]3O[C@H](CO)[C@@H](O)[C@H]3O)=NNC12 (stereo partly drawn)	7.5 µM	–	–	–
5 µM	6.3 µM	Nc1ncnn2c([C@@H]3O[C@H](CO)[C@@H](O)[C@H]3O)nnc12	7.3 µM	–	–	–
44.7 µM	16.3 µM	Nc1nc(N)c2nnc([C@@H]3O[C@H](CO)[C@@H](O)[C@H]3O)n2n1	45.8 µM	–	–	–
6.1 µM	27.6 µM	Nc1ncnc2c([C@@H]3O[C@H](CO)[C@@H](O)[C@H]3O)[nH]nc12 [FORMYCIN]	6.2 µM	–	–	–
